In paper PMC7304851 (Journal for Immunotherapy of Cancer, 2020):
“Also recorded” adds a separate entry of the source.

Assays:
[1] = system: EP4-regulated genes and immune-related circulating factors; test: Blood gene expression, serum cytokines/chemokines, flow cytometry; format: in vivo, human
How it was run: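 Patients with advanced tumors took oral drug once daily (125–750 mg) in 21-day cycles. mRNA isolated from blood was profiled on a 92-gene TaqMan Low Density Array panel. Serum/plasma levels of 36 immune-related circulating factors were measured by proteomics, ELISA and Meso Scale Discovery multiplex. Blood immune subsets were assessed by eight-color flow cytometry. Cycle 1 day 15 was compared with baseline by paired t-test.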

[2] = system: mouse syngeneic tumor models; details: dependent on myeloid cells and CD8+ T cells; cited from earlier work
[3] = system: Pan02 pancreatic syngeneic tumor model; test: Preclinical FDG-PET, Pan02 model; format: in vivo, mouse; details: data not shown
FDG-avid tumor lesions = test: 18FDG-PET metabolic response; format: in vivo, human
[4] = Phase 1 safety and tolerability; format: in vivo, human
[5] = Clinical pharmacokinetics in plasma; format: in vivo, human
advanced tumors = test: Tumor response by irRECIST, survival and treatment duration; format: in vivo, human
[6] = system: immune-cell infiltration in tumor; test: Paired tumor biopsies: immunohistochemistry and TLDA gene expression; format: in vivo, human
[7] = system: 4T1 breast syngeneic tumor model; test: Preclinical FDG-PET, 4T1 model; format: in vivo, mouse; details: 4T1 breast model, data not shown
[8] = system: relapsed or refractory classical Hodgkin’s lymphoma; details: cited from earlier work
macrophage infiltration = details: preclinical models; cited from earlier work
[9] = system: primary human peripheral blood mononuclear cells (PBMCs); test: EP4 agonist in PBMCs, TNF-α and CXCL10 by RT-PCR; format: cell-based; details: PBMCs from healthy donors incubated with EP4 agonist
[10] = blood, on treatment versus baseline
[11] = cycle 1 day 15 compared with baseline
[12] = all patients, combined incidence

C[C@H](NC(=O)c1c(C(F)F)nn(C)c1Oc1cccc(C(F)(F)F)c1)c1ccc(C(=O)O)cc1 [E7046]
circulating gene expression of CD274 (PD-L1) and PDCD1LG2 (PD-L2) [1, 10]: increased expression
circulating gene expression of EOMES, PTGER4 and IDO1 [1, 10]: decreased expression
number of genes modulated in blood out of a 92-immune-gene panel [1, 11]: 16
number of serum cytokines and chemokines modulated out of a panel of 36 [1, 11]: 14
serum level of CXCL10 ([1]; cycle 1 day 15 compared with baseline, p=0.0015): significantly upregulated
serum level of CCL5 ([1]; cycle 1 day 15 compared with baseline, p=0.0292): significantly upregulated
major immune cell subsets in the blood (T cells, B cells, natural killer cells, MDSC) ([1]; eight-color flow cytometry, data not shown): no significant changes
growth of multiple mouse syngeneic tumor models [2]: inhibited the growth
FDG-PET signal compared with vehicle treatment [3]: decreased the FDG-PET signal
patients with partial metabolic response (18FDG-PET) (FDG-avid tumor lesions; 15 evaluable patients (3/15), SUVmax reduction ≥25%): 20%
FDG-PET signal reduction (partial metabolic response) (FDG-avid tumor lesions; individual patient case): 31%
duration of treatment of the three patients with partial metabolic responses (FDG-avid tumor lesions; longest among all patients): 145 to 208 days
TEAE incidence diarrhea ([4]; 750 mg dose cohort): 42.9%
TEAE incidence fatigue ([4]; 750 mg dose cohort): 42.9%
TEAE incidence nausea ([4]; 750 mg dose cohort): 42.9%
Dose-limiting toxicities (DLTs) ([4]; 125, 250, 500 and 750 mg orally once daily, cycle 1): No dose-limiting toxicities were observed; also recorded: no DLTs observed; also recorded: No DLTs were reported
Maximum tolerated dose (MTD) ([4]; 125 to 750 mg orally once daily): not reached
fatal treatment-related TEAE ([4]; all patients): No patients experienced a fatal treatment-related TEAE
patients who discontinued treatment due to TEAEs ([4]; all patients): 17%
patients with grade ≥3 treatment-related TEAEs ([4]; all patients): 10%
patients with treatment-related SAEs ([4]; all patients (3/30)): 10%
patients with at least 1 TEAE ([4]; all patients (n=30)): 93%
TEAE (all grades) diarrhea [4, 12]: 33.3%
TEAE (all grades) fatigue [4, 12]: 36.7%
TEAE (all grades) nausea [4, 12]: 30%
exposure versus dose ([5]; 125 to 750 mg): dose proportional up to 500 mg, with no incremental increase at 750 mg
Free E7046 concentration versus Ki of EP4 inhibition ([5]; all four doses, cycle 1 day 8): reached or exceeded the preclinical Ki value
accumulation on multiple dosing ([5]; daily oral dosing): twofold to threefold
time to maximum drug concentration ([5]; postdose, across all doses): ~ 2 hours
best response of stable disease, number of patients (advanced tumors; 125 mg): 2
patients with best response of durable stable disease for ≥18 weeks (advanced tumors; 125 mg (n=2/8)): 25%
best response of stable disease, number of patients (advanced tumors; 250 mg): 2
patients with best response of durable stable disease for ≥18 weeks (advanced tumors; 250 mg (n=2/8)): 25%
best response of stable disease, number of patients (advanced tumors; 750 mg): 3
patients with longer duration of treatment on E7046 compared with most recent prior anticancer therapy (advanced tumors; 10 patients of 30): 33%
disease control rate (advanced tumors; all patients (n=30)): 23%
objective responses by irRECIST (advanced tumors; all patients (n=30)): no objective responses
patients with best response of stable disease (irRECIST) (advanced tumors; all patients (n=30)): 23%
median duration of treatment (advanced tumors; all patients, range: 1.1–30): 5.9 weeks
tumor gene expression of TNF-α and CXCL10 ([6]; 10 paired biopsies, without reaching statistical significance): upregulation
increase in expression of CXCL10 in the tumor ([6]; individual patient case): ~ 20%
increase in percentage of CD8+ T cells in the tumor ([6]; individual patient case): 31%
CD3+ and CD8+ T cells in tumor tissues (immunohistochemistry) ([6]; paired biopsies of 11 patients, baseline to cycle 2 day 1): significant increase
FDG-PET signal compared with vehicle treatment [7]: decreased the FDG-PET signal

CC1(C)CC=C(c2nc(C3CC(C)(C)OC(C)(C)C3)ccc2NC(=O)c2nc(C#N)c[nH]2)CC1 [JNJ-40346527]
objective response rate ([8]; 1/21 patients had complete response): 5%
patients who achieved stable disease ([8]; 11/21 patients): 55%

CN(C)CC(=O)N1CCC(c2ccc(NC(=O)c3nc(C#N)c[nH]3)c(C3=CCCCC3)c2)CC1 [JNJ-28312141]
macrophage infiltration (macrophage infiltration): substantially decreased macrophage infiltration

CCCCC[C@H](O)/C=C/[C@H]1[C@H](O)CC(=O)[C@@H]1CCCCCCCO [PGE1-OH]
expression of TNF-α and CXCL10 [9]: dose-dependent down-regulation; also recorded: dose-dependently suppressed
